One data set addresses T1, Cathepsin K (Homo sapiens, UniProt P43235).
T1 sequence (P43235 whole entry): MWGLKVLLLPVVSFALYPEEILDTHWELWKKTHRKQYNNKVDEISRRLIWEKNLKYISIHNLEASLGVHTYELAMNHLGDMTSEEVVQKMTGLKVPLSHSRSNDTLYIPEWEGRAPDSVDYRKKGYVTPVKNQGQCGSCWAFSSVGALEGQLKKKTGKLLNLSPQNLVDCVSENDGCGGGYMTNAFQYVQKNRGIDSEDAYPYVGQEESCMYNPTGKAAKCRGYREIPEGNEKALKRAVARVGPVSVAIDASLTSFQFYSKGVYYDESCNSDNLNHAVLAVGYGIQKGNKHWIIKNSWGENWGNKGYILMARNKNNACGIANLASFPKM
As to the kind of experiment: Inhibition of human cathepsin-K using Z-Leu-Arg-AMC as substrate up to 20 mins by fluorescence assay. In a few lines:
(§1)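 Fluorogenic quenched-peptide cleavage assay. Enzymes at 1 nM in 100 mM potassium phosphate pH 6.5, 5 mM EDTA-Na, 0.001% Triton X-100 and 5 mM DTT. Enzyme was added to the compound dilutions, then 20 μM substrate started the reaction: Z-Val-Val-Arg-AMC, or Z-Leu-Arg-AMC for CatK. Fluorescence (ex 360/em 465 nm) was read over 20 min. IC50 is the mean of ≥2 independent experiments.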

In another data set the target is Procathepsin L (Homo sapiens, UniProt P07711). As to the kind of experiment: Inhibition of human cathepsin-L using Z-Val-Val-Arg-AMC as substrate up to 20 mins by fluorescence assay. The method, boiled down:
as §1

In data set [1] the target is Cathepsin S (Mus musculus, UniProt O70370). Nature of the data set: Inhibition of mouse cathepsin-S using Z-Val-Val-Arg-AMC as substrate up to 20 mins by fluorescence assay. The method, boiled down: as §1
A further data set has as its system A20. As to the kind of experiment: Inhibition of ovalbumin-induced antigen presentation in mouse A20 cells treated 1 hr before ovalbumin addition incubated for 16 hrs followed by co-cultured with DO10.10 T-cell hybridoma cells for 24 hrs assessed as IL-2 production by luminex single-bead analysis. It is filed as functional, cell-based. The method, boiled down: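 A20 cells were seeded at 3 × 10⁵/mL and preincubated with compound for 1 h. Ovalbumin was then added (5 mg/mL final) for 16 h. Cells were washed three times with PBS, then DO10.10 T-cell hybridoma cells (2 × 10⁵/mL) were added. After 24 h, IL-2 was quantified by Luminex single-bead assay using two anti-IL-2 antibodies. IC50 is the mean of ≥2 independent experiments.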

Data set [2] is described as follows: Drug degradation in NMRI mouse plasma at 1000 ng/mL after 4 hrs. The format is ADME, cell-free. The following applies: read-out: Drug degradation. The method, boiled down: (§2)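 Heparinized pooled NMRI mouse plasma was spiked with compound at 1000 ng/mL and incubated at 37 °C in an orbital shaker. Aliquots (n = 3 per time point) were taken at 2 min, 1 h and 4 h and analysed by LC−MS/MS.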

Data set [3] addresses Cathepsin S (Homo sapiens, UniProt P25774). Nature of the data set: Inhibition of human cathepsin-S using Z-Val-Val-Arg-AMC as substrate up to 20 mins by fluorescence assay. The method, boiled down:
as §1

A further data set concerns the target Cathepsin B (Homo sapiens, UniProt P07858). As to the kind of experiment: Inhibition of human cathepsin-B using Z-Val-Val-Arg-AMC as substrate up to 20 mins by fluorescence assay. In a few lines: as §1
Data set [4] can be described thus: Half life in C57Bl/6 mouse at 9 mg/kg, po. It is filed as ADME, organism-based. Further details: dose 9 mg/kg, route oral. The following applies: in vivo. The method, boiled down: (§3)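 Male C57Bl/6 mice, 8 weeks old, 24−29 g. Dosing was by oral gavage at 9 mg/kg as an aqueous microsuspension in gelatin/NaCl (7.5%/0.62%), or by iv bolus at 2 mg/kg in aqueous NaCl/30% 1-methyl-2-pyrrolidone. Terminal blood (n = 2 per time point) was collected into EDTA tubes and spun at 4 °C to obtain plasma. Plasma levels were measured by LC−MS/MS after acetonitrile precipitation. Values are the mean of two experiments.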

Data set [5] is described as follows: Metabolic stability in NMRI mouse plasma assessed as compound remaining at 1000 ng/mL after 4 hrs. The following applies: read-out: Stability. It is filed as ADME, cell-free. The method, boiled down:
as §2

A further data set concerns Plasma. As to the kind of experiment: Metabolic stability in human plasma assessed as compound remaining at 1000 ng/mL after 5 hrs. It is filed as ADME, cell-free.
The nature of data set [6]: Clearance in C57Bl/6 mouse at 2 mg/kg, iv and 9 mg/kg, po. It is filed as ADME, organism-based. The settings on record: in vivo. In a few lines: as §3
Data set [7] in a line: Half life in C57Bl/6 mouse at 2 mg/kg, iv. Further details: dose 2 mg/kg, route intravenous. It is filed as ADME, organism-based. The settings on record: in vivo. The method, boiled down:
as §3

Data set [8] can be described thus: Oral bioavailability in C57Bl/6 mouse at 9 mg/kg. It is filed as ADME, organism-based. The following applies: in vivo. The method, boiled down: as §3
The species named for the next data set is Homo sapiens. As to the kind of experiment: Selectivity ratio of IC50 for human cathepsin-K to IC50 for human cathepsin-S.
The subject of data set [9] is Mus musculus. Nature of the data set: Dose normalized AUC in C57Bl/6 mouse at 2 mg/kg, iv. The format is ADME, organism-based. Set-up: dose 2 mg/kg, route intravenous. The settings on record: in vivo. In a few lines:
as §3

Data set [10] relates to Mus musculus. As to the kind of experiment: Dose normalized AUC in C57Bl/6 mouse at 9 mg/kg, po. It is filed as ADME, organism-based. Further details: dose 9 mg/kg, route oral. The following applies: in vivo. In a few lines:
as §3

Data set [11] is described as follows: Volume of distribution at steady state in C57Bl/6 mouse at 2 mg/kg, iv and 9 mg/kg, po. It is filed as ADME, organism-based. The settings on record: in vivo, read-out: Vdss. The method, boiled down:
as §3

Data set [12] deals with Mus musculus. As to the kind of experiment: Reduction of ovalbumin-induced IL-2 production in po dosed DO10.11 transgenic BALB/c mouse administered 30 mins before ovalbumin challenge measured after 4 hrs by luminex single-bead analysis. The format is functional. In a few lines: (§4)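 DO10.11 BALB/c mice carrying a transgenic ovalbumin-peptide TCR were dosed orally with compound, then challenged iv with 1.0 mg low-endotoxin ovalbumin. Plasma IL-2 was measured at 4 h by Luminex bead assay using two anti-IL-2 antibodies. Groups had n = 8, and reduction was expressed versus the ovalbumin challenge group (ANOVA with Dunnett test).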

The test system of data set [13] is Mus musculus. Nature of the data set: Reduction of ovalbumin-induced IL-2 production in DO10.11 transgenic BALB/c mouse at 50 mg/kg, po administered 30 mins before ovalbumin challenge measured after 4 hrs by luminex single-bead analysis. Further details: dose 50 mg/kg. It is filed as functional, organism-based. The method, boiled down: as §4
Data set [14] is described as follows: Plasma concentration in DO10.11 transgenic BALB/c mouse at 50 mg/kg, po administered 30 mins before ovalbumin challenge measured after 4 hrs. It is filed as ADME, organism-based. Set-up: dose 50 mg/kg, route oral.

By IC50 is commonly meant the concentration at which inhibition is half-maximal. Usually half-life stands for how long it takes for the measured level to halve. Lower therefore signals rapid decline. For orientation: bioavailability means the share of a dose that reaches the circulation, judged against a reference dose that is usually intravenous. A high value points to good availability. The ED50 is the dose at which the effect has come halfway, by size or by number of responders. A high value points to a need for a large dose.

Calls of active or inactive are those of the source. The calls are words filed in the database; no cut-off is given here. Bounds are passed on as bounds.

Chain of Cathepsin S (Mus musculus, UniProt O70370) (O70370 whole entry): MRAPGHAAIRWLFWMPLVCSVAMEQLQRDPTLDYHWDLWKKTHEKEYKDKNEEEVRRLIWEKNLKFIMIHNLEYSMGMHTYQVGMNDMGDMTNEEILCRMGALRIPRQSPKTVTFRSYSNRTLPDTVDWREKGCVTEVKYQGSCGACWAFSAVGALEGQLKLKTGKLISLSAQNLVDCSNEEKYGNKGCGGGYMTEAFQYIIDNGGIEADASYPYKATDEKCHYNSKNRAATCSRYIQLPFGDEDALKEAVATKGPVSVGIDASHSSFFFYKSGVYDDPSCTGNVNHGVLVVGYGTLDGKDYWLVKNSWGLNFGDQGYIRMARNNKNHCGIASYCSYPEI
Chain of Procathepsin L (P07711 whole entry): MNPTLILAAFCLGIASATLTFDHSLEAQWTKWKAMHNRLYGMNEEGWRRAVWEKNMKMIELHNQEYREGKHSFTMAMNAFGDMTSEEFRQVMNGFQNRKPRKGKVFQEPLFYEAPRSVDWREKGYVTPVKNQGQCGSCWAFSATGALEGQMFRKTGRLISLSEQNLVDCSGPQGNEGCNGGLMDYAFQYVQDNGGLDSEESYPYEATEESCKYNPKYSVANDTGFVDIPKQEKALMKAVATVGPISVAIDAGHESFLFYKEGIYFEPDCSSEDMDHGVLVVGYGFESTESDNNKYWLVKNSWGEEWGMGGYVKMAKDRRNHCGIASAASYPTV
Chain of Cathepsin S (Homo sapiens, UniProt P25774) (P25774 whole entry): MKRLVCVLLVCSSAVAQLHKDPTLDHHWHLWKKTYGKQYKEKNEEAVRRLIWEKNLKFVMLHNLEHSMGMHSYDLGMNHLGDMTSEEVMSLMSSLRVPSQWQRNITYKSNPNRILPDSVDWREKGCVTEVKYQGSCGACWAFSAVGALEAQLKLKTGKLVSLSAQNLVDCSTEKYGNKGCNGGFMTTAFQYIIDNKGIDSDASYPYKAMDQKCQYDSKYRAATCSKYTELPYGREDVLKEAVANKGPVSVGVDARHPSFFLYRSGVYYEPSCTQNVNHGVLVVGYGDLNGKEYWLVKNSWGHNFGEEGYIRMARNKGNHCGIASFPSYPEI

`N#CC1(NC(=O)[C@@H]2C[C@@H](S(=O)(=O)c3ccccc3Cl)CN2C(=O)c2ccccc2)CC1`: the IC50 was > 25 µM against Cathepsin K; 6.8 µM at Procathepsin L; 1 nM on Cathepsin S [1]; 15 nM with A20; 0.8 nM at Cathepsin S [3]; 35.2 µM against Cathepsin B. Further, the metabolised at 4 h, 1000 ng/mL in [2] was > 90%.

On to `N#CCNC(=O)[C@@H]1C[C@@H](S(=O)(=O)c2ccccc2)C[C@H]1C(=O)N1CCOCC1`, for which the half-life in [4] was 54 min; in [7], 18 min. The remaining at 4 h, 1000 ng/mL in data set [5] turned out to be 99%. Also, the IC50 against Cathepsin K came out at 15.5 µM; at Procathepsin L, 11.7 µM; against Cathepsin S [1], 1 nM; in the data set with A20, 23 nM; at Cathepsin S [3] it was 0.7 nM; against Cathepsin B it was 6.2 µM. Besides, the Stability result in the data set with Plasma is on record as “Stable”. Moreover, the clearance in data set [6] is 39 mL/min/kg. This compound also yielded a bioavailability in [8] of 18%. Further, in the data set filed under Homo sapiens, the Ratio IC50 was > 20000. The figures for the AUC/dose with Mus musculus [9] and in the data set on Mus musculus [10] were 427 ng·h/mL and 77 ng·h/mL, respectively. Further, in data set [11], the Vd is 0.5 L/kg.

With `CC(=O)N1C[C@H](S(=O)(=O)c2ccccc2Cl)C[C@H]1C(=O)NC1(C#N)CC1`, the figures for the half-life in data set [4] and in data set [7] were 30 min and 18 min, respectively. Also, the remaining at 4 h, 1000 ng/mL in data set [5] stood at 72%. The IC50 on Cathepsin K was > 25 µM; against Procathepsin L it was 29.7 µM; on Cathepsin S [1], 2 nM; in the data set on A20, 19 nM; against Cathepsin S [3], 1 nM; against Cathepsin B it was 47.6 µM. In the data set on Mus musculus [12], the Activity entry was “Dose-dependent effect”. In addition, the 50% effect level with Mus musculus [12] (ED50) was put at a dose of 5 mg/kg. Also, the Stability entry in the data set with Plasma is on record as “Stable”. The clearance in data set [6] was determined as 29 mL/min/kg. The bioavailability in [8] is 53%. Moreover, the AUC/dose is 581 ng·h/mL in the data set on Mus musculus [9] and 309 ng·h/mL in the data set on Mus musculus [10]. Moreover, the Vd in data set [11] stood at 0.5 L/kg.

For the compound `N#CC1(NC(=O)[C@@H]2C[C@@H](S(=O)(=O)c3ccccc3C(F)(F)F)CN2)CC1`, the outcome with Mus musculus [13] was inactive. For the same compound, the half-life in data set [4] was 54 min; in [7], 66 min. Further, the remaining at 4 h, 1000 ng/mL in [5] amounted to 51%. Besides, the IC50 was > 25 µM against Cathepsin K; > 25 µM against Procathepsin L; 6 nM against Cathepsin S [1]; 58 nM with A20; 2 nM against Cathepsin S [3]; > 25 µM on Cathepsin B. For the same compound, the Stability entry in the data set with Plasma was “Stable”. Also, the clearance in [6] worked out at 1.6 mL/min/kg. The compound also gave a concentration at 4 h in [14] of 2050 ng/mL. Further, the bioavailability in data set [8] was 69%. In addition, the values for the AUC/dose in the data set on Mus musculus [9] and with Mus musculus [10] were 10400 ng·h/mL and 7200 ng·h/mL, respectively. The Vd in data set [11] amounted to 0.13 L/kg.

As for `N#CC1(NC(=O)[C@@H]2C[C@@H](S(=O)(=O)c3ccccc3Cl)CN2C(=O)C2CCCCC2)CC1`, the IC50 was > 25 µM against Cathepsin K; 8.3 µM against Procathepsin L; 0.2 nM against Cathepsin S [1]; 2 nM in the data set on A20; 0.3 nM against Cathepsin S [3]. Further, in [2], the metabolised at 4 h, 1000 ng/mL was > 90%.

For the origin of these results see ChEMBL document CHEMBL3091448, “Identification of potent and selective cathepsin S inhibitors containing different central cyclic scaffolds” (J Med Chem, 2013).
